Experimental findings from ChEMBL document CHEMBL1138851, “Synthesis, antifungal activity, and structure-activity relationships of coruscanone A analogues” (J Med Chem, 2006) are described below.

In brackets after ≈: the same amount, converted by molar mass.

The subject of experiment [1] is Candida albicans. Briefly: Antifungal activity against Candida albicans ATCC 90028. The format is functional, organism-based. The procedure, abridged: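 Broth microdilution; samples serially diluted in 20% DMSO/saline, duplicate wells. Inoculum 1.0 × 10⁴ CFU/ml in RPMI 1640/2% dextrose/0.03% glutamine/MOPS, pH 6.0. Incubated 37 °C, 18–24 h; OD630 read before and after incubation. IC50 from percent growth vs concentration; MIC as lowest concentration with no detectable growth; MFC as no growth on agar after plating 5 μl from clear wells.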

Experiment [2] deals with Cryptococcus neoformans. The experiment can be described thus: Antifungal activity against Cryptococcus neoformans ATCC 90113. The format is functional, organism-based. The procedure, abridged:
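Serial dilutions in 20% DMSO/saline, tested in duplicate. Inoculum 1.0 × 10⁵ CFU/ml in Sabouraud dextrose broth. Incubated 30 °C, 72 h; OD630 read before and after incubation. IC50 from percent growth vs concentration; MIC as lowest concentration with no detectable growth; MFC as no growth on agar after plating 5 μl from clear wells.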

The subject of experiment [3] is Aspergillus fumigatus. The experiment can be described thus: Antifungal activity against Aspergillus fumigatus ATCC 90906. The format is functional, organism-based.
Experiment [4] relates to Candida albicans. The experiment can be described thus: Antifungal activity against fluconazole-susceptible Candida albicans. The experiment is classed as functional, organism-based. The procedure, abridged:
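Broth microdilution; samples serially diluted in 20% DMSO/saline, duplicate wells. Incubated 37 °C, 18–24 h; OD630 read before and after incubation. IC50 from percent growth vs concentration; MIC as lowest concentration with no detectable growth; MFC as no growth on agar after plating 5 μl from clear wells.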

In experiment [5] the test system is Candida albicans. The experiment can be described thus: Antifungal activity against fluconazole-resistant Candida albicans. The format is functional, organism-based. The procedure, abridged: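 Broth microdilution (NCCLS-based) against patient isolate #17 (last isolate during fluconazole therapy, azole-resistant); samples serially diluted in 20% DMSO/saline, tested in duplicate. Inoculum 1.0 × 10⁴ CFU/ml in RPMI 1640/2% dextrose/0.03% glutamine/MOPS pH 6.0; 37 °C, 18–24 h; OD630 read before and after. IC50 from % growth versus concentration; MIC = no detectable growth; MFC by subculture onto agar. Means of three independent experiments.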

For experiment [6], the system named is Vero. The experiment can be described thus: Cytotoxicity against Vero cells by neutral red method. Particulars: Chlorocebus sabaeus. The format is cell-based. The procedure, abridged: (§1)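 Neutral red assay on ATCC-sourced Vero (African green monkey kidney […]) and LLC-PK1 (pig kidney epithelial) cells. Top test concentration 10 μg/mL. Values are means of three independent experiments.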

Experiment [7] has as its system LLC-PK1. Briefly: Cytotoxicity against LLC-PK1 cells by neutral red method. The experiment is classed as cell-based. Particulars: Sus scrofa. An outline of the steps:
as §1

On to `CO/C(C)=C1\C(=O)C=C(C)C1=O`, for which the 50% inhibitory concentration (IC50) in experiment [1], in experiment [2] and in experiment [3] was more than 20 µg/mL throughout.

As for `CC1=C(C)C(=O)C(=C(/C=C/c2ccccc2)OC(=O)/C=C/c2ccccc2)C1=O`, the half-maximal inhibitory concentration (IC50) in experiment [1], in experiment [2] and in experiment [3] was more than 20 µg/mL in each case.

On to `CC1=CC(=O)/C(=C(O)/C=C/c2ccccc2)C1=O`, for which the half-inhibitory concentration (IC50) in experiment [1], in experiment [2] and in experiment [3] was more than 20 µg/mL throughout.

On to `CC1=CC(=O)/C(=C(O)/C=C/c2cccs2)C1=O`, for which the IC50 in experiment [1], in experiment [2] and in experiment [3] was more than 20 µg/mL each time.

Take `CC(=O)OC(/C=C/c1ccccc1)=C1C(=O)C(C)=C(C)C1=O`: the half-inhibitory concentration (IC50) in experiment [1], in experiment [2] and in experiment [3] was more than 20 µg/mL throughout.

Turning to `COC(/C=C/c1ccco1)=C1\C(=O)C=C(C)C1=O`, the IC50 turned out to be 1.4 µg/mL (≈ 5.73 µM) in experiment [1]; 0.93 µg/mL (≈ 3.81 µM) in experiment [4]; 2.4 µg/mL (≈ 9.83 µM) in experiment [5]; 3.4 µg/mL (≈ 13.9 µM) in experiment [2]; 8.98 µg/mL (≈ 36.8 µM) in experiment [3]; 3.3 µg/mL (≈ 13.5 µM) in experiment [6]. Also, the IC50 in experiment [7] amounted to 3.3 µg/mL (≈ 13.5 µM). In addition, the MFC in experiment [1] is 4.17 µg/mL (≈ 17.1 µM); in experiment [4], 2.5 µg/mL (≈ 10.2 µM); in experiment [5], 6.67 µg/mL (≈ 27.3 µM); in experiment [2] it was 13 µg/mL (≈ 53.2 µM); in experiment [3] it was 20 µg/mL (≈ 81.9 µM). Moreover, the minimum inhibitory concentration (MIC) worked out at 4.17 µg/mL (≈ 17.1 µM) in experiment [1]; 2.5 µg/mL (≈ 10.2 µM) in experiment [4]; 4.17 µg/mL (≈ 17.1 µM) in experiment [5]; 10 µg/mL (≈ 40.9 µM) in experiment [2]; 20 µg/mL (≈ 81.9 µM) in experiment [3].

As for `COC(/C=C/c1ccc(O)cc1)=C1\C(=O)C=C(C)C1=O`, the IC50 in experiment [1] is 3.3 µg/mL (≈ 12.2 µM); in experiment [4], 1.86 µg/mL (≈ 6.88 µM); in experiment [5], 5.35 µg/mL (≈ 19.8 µM); in experiment [2], 6.95 µg/mL (≈ 25.7 µM); in experiment [3], more than 20 µg/mL; in experiment [6], 3.7 µg/mL (≈ 13.7 µM). This molecule also gave an IC50 in experiment [7] of 3.4 µg/mL (≈ 12.6 µM). Further, the MFC was 10 µg/mL (≈ 37 µM) in experiment [1]; 13 µg/mL (≈ 48.1 µM) in experiment [4]; 20 µg/mL (≈ 74 µM) in experiment [5]; more than 20 µg/mL in experiment [2]; more than 20 µg/mL in experiment [3]. The MIC was 10 µg/mL (≈ 37 µM) in experiment [1]; 5 µg/mL (≈ 18.5 µM) in experiment [4]; 20 µg/mL (≈ 74 µM) in experiment [5]; more than 20 µg/mL in experiment [2]; more than 20 µg/mL in experiment [3].

On to `O=C1C=C(c2ccccc2)C(=O)/C1=C(O)\C=C\c1ccccc1`, for which the 50% inhibitory concentration (IC50) in experiment [1], in experiment [2] and in experiment [3] was more than 20 µg/mL throughout.

With `CCOC(/C=C/c1ccccc1)=C1\C(=O)C=C(C)C1=O`, the IC50 is 5.02 µg/mL (≈ 18.7 µM) in experiment [1]; 2.49 µg/mL (≈ 9.28 µM) in experiment [4]; 4.51 µg/mL (≈ 16.8 µM) in experiment [5]; 5.02 µg/mL (≈ 18.7 µM) in experiment [2]; more than 20 µg/mL in experiment [3]; 4.8 µg/mL (≈ 17.9 µM) in experiment [6]. The same molecule had an IC50 in experiment [7] of 4 µg/mL (≈ 14.9 µM). Also, the MFC in experiment [1] is 20 µg/mL (≈ 74.5 µM); in experiment [4], 17 µg/mL (≈ 63.4 µM); in experiment [5], 20 µg/mL (≈ 74.5 µM); in experiment [2], 20 µg/mL (≈ 74.5 µM); in experiment [3] it was more than 20 µg/mL. The minimal inhibitory concentration (MIC) was 20 µg/mL (≈ 74.5 µM) in experiment [1]; 12 µg/mL (≈ 44.7 µM) in experiment [4]; 13 µg/mL (≈ 48.5 µM) in experiment [5]; 20 µg/mL (≈ 74.5 µM) in experiment [2]; more than 20 µg/mL in experiment [3].

For `CCOC(/C=C/c1ccccc1)=C1C(=O)C(C)=C(C)C1=O`, the IC50 in experiment [1], in experiment [2] and in experiment [3] was more than 20 µg/mL throughout.

On to `COC(/C=C/c1cccs1)=C1\C(=O)C=C(C)C1=O`, for which the IC50 is 1.21 µg/mL (≈ 4.65 µM) in experiment [1]; 0.74 µg/mL (≈ 2.84 µM) in experiment [4]; 1.39 µg/mL (≈ 5.34 µM) in experiment [5]; 2.49 µg/mL (≈ 9.57 µM) in experiment [2]; 9.81 µg/mL (≈ 37.7 µM) in experiment [3]; 3 µg/mL (≈ 11.5 µM) in experiment [6]. The IC50 in experiment [7] is 2.8 µg/mL (≈ 10.8 µM). Besides, the MFC is 3.33 µg/mL (≈ 12.8 µM) in experiment [1]; 2.5 µg/mL (≈ 9.6 µM) in experiment [4]; 4.17 µg/mL (≈ 16 µM) in experiment [5]; 12 µg/mL (≈ 46.1 µM) in experiment [2]; more than 20 µg/mL in experiment [3]. In addition, the minimum inhibitory concentration (MIC) in experiment [1] was determined as 3.33 µg/mL (≈ 12.8 µM); in experiment [4], 2.5 µg/mL (≈ 9.6 µM); in experiment [5], 4.17 µg/mL (≈ 16 µM); in experiment [2] it was 12 µg/mL (≈ 46.1 µM); in experiment [3], 20 µg/mL (≈ 76.8 µM).

With `COC(/C=C/c1ccccc1)=C1C(=O)C(C)=C(C)C1=O`, the IC50 in experiment [1], in experiment [2] and in experiment [3] was more than 20 µg/mL throughout.

For the molecule `CC1=CC(=O)/C(=C(O)/C=C/c2ccco2)C1=O`, the IC50 in experiment [1], in experiment [2] and in experiment [3] was more than 20 µg/mL throughout.

For the molecule `CC(=O)OC(/C=C/c1ccccc1)=C1\C(=O)C=C(C)C1=O`, the IC50 in experiment [1] was 8.56 µg/mL (≈ 30.3 µM); in experiment [4], 3.79 µg/mL (≈ 13.4 µM); in experiment [5], 5.84 µg/mL (≈ 20.7 µM); in experiment [2], 20 µg/mL (≈ 70.8 µM); in experiment [3], more than 20 µg/mL; in experiment [6] it was 5.5 µg/mL (≈ 19.5 µM). Besides, the IC50 in experiment [7] worked out at 4.9 µg/mL (≈ 17.4 µM). Also, the MFC in experiment [1], in experiment [4], in experiment [2] and in experiment [3] was more than 20 µg/mL in each case. Also, the MIC in experiment [1], in experiment [4], in experiment [2] and in experiment [3] was more than 20 µg/mL throughout.

In the case of `CO/C(=C1\C(=O)C=C(C)C1=O)c1ccccc1`, the IC50 in experiment [1] is 10.6 µg/mL (≈ 46.4 µM); in experiment [4], 7.88 µg/mL (≈ 34.5 µM); in experiment [5], 6.04 µg/mL (≈ 26.5 µM); in experiment [2] it was more than 20 µg/mL; in experiment [3] it was more than 20 µg/mL; in experiment [6] it was more than 10 µg/mL. Further, the IC50 in experiment [7] was more than 10 µg/mL. In addition, the MFC in experiment [1], in experiment [4], in experiment [2] and in experiment [3] was more than 20 µg/mL in each case. In addition, the MIC in experiment [1], in experiment [4], in experiment [2] and in experiment [3] was more than 20 µg/mL throughout.

Regarding `CC1=C(C)C(=O)C(=C(O)/C=C/c2ccccc2)C1=O`, the 50% inhibitory concentration (IC50) in experiment [1], in experiment [2] and in experiment [3] was more than 20 µg/mL in each case.

In the case of `CC1=C(C)C(=O)C(=C(/C=C/c2ccccc2)OC(=O)c2ccccc2)C1=O`, the IC50 in experiment [1], in experiment [2] and in experiment [3] was more than 20 µg/mL in each case.

Regarding `CC1=CC(=O)/C(=C(\O)c2ccccc2)C1=O`, the IC50 in experiment [1], in experiment [2] and in experiment [3] was more than 20 µg/mL each time.

Regarding `COC(/C=C/c1ccc(OC)cc1)=C1\C(=O)C=C(C)C1=O`, the IC50 was 3.03 µg/mL (≈ 10.7 µM) in experiment [1]; 1.56 µg/mL (≈ 5.49 µM) in experiment [4]; 4.29 µg/mL (≈ 15.1 µM) in experiment [5]; 3.41 µg/mL (≈ 12 µM) in experiment [2]; more than 20 µg/mL in experiment [3]; 5 µg/mL (≈ 17.6 µM) in experiment [6]. In experiment [7], this molecule came in with an IC50 of 3.9 µg/mL (≈ 13.7 µM). Also, the MFC in experiment [1] is 10 µg/mL (≈ 35.2 µM); in experiment [4] it was 6.67 µg/mL (≈ 23.5 µM); in experiment [5], 13 µg/mL (≈ 45.7 µM); in experiment [2] it was 17 µg/mL (≈ 59.8 µM); in experiment [3], more than 20 µg/mL. For the same molecule, the minimal inhibitory concentration (MIC) was 10 µg/mL (≈ 35.2 µM) in experiment [1]; 5 µg/mL (≈ 17.6 µM) in experiment [4]; 10 µg/mL (≈ 35.2 µM) in experiment [5]; 15 µg/mL (≈ 52.8 µM) in experiment [2]; more than 20 µg/mL in experiment [3].

With `COc1cccc2c1C(=O)c1c(O)c3c(c(O)c1C2=O)C[C@@](O)(C(=O)CO)C[C@@H]3O[C@H]1C[C@H](N)[C@H](O)[C@H](C)O1` [DOXORUBICIN], the figures for the IC50 in experiment [6] and in experiment [7] were 7.5 µg/mL (≈ 13.8 µM) and 0.65 µg/mL (≈ 1.2 µM), respectively.
